B1: tRNA (parent)
chain: GUUCCGUUGGCGUAAUGGUAACGCGUCUCCCUCCUAAGGAGAAGACUGCGGGUUCGAGUCCCGUACGGAACG

167 variants from the RNAGym collection of RNA variant scans (doi:10.1126/science.aae0568) can be followed below.

This sample holds only a part of the variants without activity.

The variants in this series derive from B1. Kind of series: yeast fitness relative to wild type (ratio to wild type); higher = fitter; tRNA-Arg(CCU), competitive growth, 37 C, YPD. Summed up: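 Variants of the tRNA-Arg(CCU) gene were chemically synthesised with a 3% per-site mutation rate across 69 sites and placed at the native genomic locus in Saccharomyces cerevisiae. Six parallel replicates of the pooled strains were competed in YPD at 37°C for 24 hours, and gene amplicons from the start and end populations were read by 100-nucleotide paired-end sequencing. Darwinian fitness relative to wild type was derived from changes in genotype frequencies. Genotypes required ≥ 100 starting reads, and estimates < 0.5 were set to 0.5.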
Take U26A A37G G48A C49G: the yeast fitness was at most 0.5.
Consider U26C C31G A43C, for which the yeast fitness was found to be 0.78.
The same measure for U26G A45G C46U U53G C66U A69U: 0.582; for U26A C30A C34A G48C G68U: at most 0.5.
Take U26A U28A C31U G51A: the yeast fitness was at most 0.5.
The same measure for U26C U28G C34U G38A: at most 0.5; for U26A C34G A45G: 0.517; for U26A G44C: 0.886.
In the case of U26A U35C A45U, the yeast fitness came out at 0.746.
As to U26A A45G U54C, the yeast fitness turned out to be 0.52.
On to U26C G56C A57C, for which the yeast fitness was at most 0.5.
Consider U26G C27G C33U G39C C49U, for which the yeast fitness was at most 0.5.
Turning to U26G C31U C62U, the yeast fitness was 0.695.
Take U26A G41A: the yeast fitness is 0.818.
In the case of U26C C46G C62G G67U it was at most 0.5; in that of U26A C34G A57U C62U, 0.582; in that of U26C C27U G67C, 0.713.
In the case of U26C G56A, the yeast fitness was found to be 0.895.
Take U26G A70C: the yeast fitness was determined as 0.924.
For the variant U26C G63C, the yeast fitness turned out to be 0.76.
The same measure for U26A G38C U47G G58A: at most 0.5.
In the case of U26A C31U G68A, the yeast fitness amounted to 0.716.
The same measure for U26A G44C G67U: 0.593.
For U26A A36G A37G C46G C49U U54C A70G, the yeast fitness is 0.754.
U26C G67C: the yeast fitness is 0.833.
On to U26C G67A, for which the yeast fitness stood at 0.762.
Take U26A C49U A65C: the yeast fitness was determined as 0.742.
U26A C49U A65G: the yeast fitness is at most 0.5.
Take U26A C62U: the yeast fitness turned out to be 0.934.
Take U26A C62G: the yeast fitness was 0.69.
U26C C62U: the yeast fitness worked out at 0.823.
For U26G A69U, the yeast fitness is 0.919.
On to G25U A36U G56C A65C, for which the yeast fitness was 0.521.
In the case of U26C C33A A40U, the yeast fitness was found to be 0.668.
As to U26C C33G A42C G67C, the yeast fitness was at most 0.5.
As to U26A C30G C33U, the yeast fitness was 0.604.
In the case of U26C C33G U54C, the yeast fitness was at most 0.5.
The same measure for U26A A65U: 0.829.
Regarding U26A A65G, the yeast fitness was determined as 0.822.
In the case of U26A C49U C61G it was at most 0.5; in that of U26A G41C C66A A70C, 0.663.
As for U26C C66G A69C, the yeast fitness was at most 0.5.
For the variant U26A C46U, the yeast fitness came out at 0.874.
With U26C C29G A69U, the yeast fitness was 0.572.
For U26C C30G G41A G56A C60G C62U G68A, the yeast fitness is at most 0.5.
U26C G52A A70C: the yeast fitness is at most 0.5.
The same measure for U26A C34U G50A A69U: at most 0.5.
For the variant U26A G44C G68C, the yeast fitness stood at 0.563.
Consider U26C A36U A40U, for which the yeast fitness turned out to be 0.603.
Turning to U26C C30A, the yeast fitness stood at 0.815.
The same measure for U26C C30G: 0.651.
As to G25U A36U, the yeast fitness came out at 0.531.
As for U26C C46G G63A, the yeast fitness is at most 0.5.
In the case of U26A U35A G48C it was at most 0.5.
Consider U26G C29A C30G C31G U59A, for which the yeast fitness was 0.533.
In the case of U26A C49U G52C it was at most 0.5; in that of U26G C30A G68C, 0.531.
In the case of U26A U35C A45U A65C it was at most 0.5; in that of U26C U47C, 0.952.
Take U26C A45U U53A U59A: the yeast fitness was 0.512.
With U26C U28C A36C, the yeast fitness is at most 0.5.
With U26A C55A A57U, the yeast fitness was at most 0.5.
On to U26C A45U, for which the yeast fitness turned out to be 0.716.
The same measure for U26C U32C U47C G50A C61U U64A: at most 0.5; for U26A A57G: 0.973; for U26A A57U: 0.802.
Consider U26G A37C A42G G44C A45G, for which the yeast fitness is at most 0.5.
For the variant U26C A40C A43G G44A, the yeast fitness is at most 0.5.
For U26A C29G G58A A70C, the yeast fitness came to 0.631.
As to U26C C30G G41A U64C, the yeast fitness is at most 0.5.
Regarding U26C C30U C60A, the yeast fitness is at most 0.5.
The same measure for U26A U54A A70U: 0.69; for U26G C46G A65C: 0.563; for G25U C29A G56C: at most 0.5.
Consider U26A C33A A37G, for which the yeast fitness was determined as 0.581.
U26C A69U: the yeast fitness came out at 0.906.
As to U26G C55G A65C A70U, the yeast fitness is at most 0.5.
On to U26A C27U C49A U64C, for which the yeast fitness is at most 0.5.
Turning to U26A G67C, the yeast fitness was found to be 0.829.
The same measure for U26A G67U: 0.632; for U26A A42C U59G: at most 0.5; for U26G A36G G68A A69G: 0.626.
U26A A40C G41A G58A: the yeast fitness was determined as 0.655.
The same measure for U26C U32C C66U: 0.676; for U26C C30U U47A G67U: at most 0.5; for U26C C30G C61U A70G: 0.689.
In the case of U26C A40C, the yeast fitness is 0.941.
For U26C A40U, the yeast fitness amounted to 0.846.
U26G A45U G50A C55A: the yeast fitness is at most 0.5.
In the case of U26C C29G U35C it was at most 0.5; in that of U26A C30A C62U, 0.585.
Regarding U26A U47C, the yeast fitness turned out to be 0.994.
In the case of U26A U47G, the yeast fitness came to 0.661.
Take U26A A43C A45U A65C: the yeast fitness was at most 0.5.
U26G C33A A42U C55G: the yeast fitness is 0.556.
As for U26A C49A, the yeast fitness came out at 0.637.
Turning to U26G C34U C49A G51A A69U, the yeast fitness is at most 0.5.
Consider U26A C49G A70C, for which the yeast fitness worked out at 0.574.
Consider U26A C49G A69C, for which the yeast fitness turned out to be 0.6.
Take U26G C30U G52A: the yeast fitness was determined as 0.519.
With U26C U53C G58A, the yeast fitness was 0.686.
For the variant U26A C31G A36U A65U, the yeast fitness is 0.681.
Take U26A A65U G67A: the yeast fitness was determined as 0.62.
In the case of U26C C33G it was 0.632; in that of U26C C33U, 0.676.
Take U26A C30U U54A: the yeast fitness is at most 0.5.
For U26C C27G C60U, the yeast fitness is at most 0.5.
As to U26A A43G G51C A69U, the yeast fitness worked out at 0.566.
As to U26A C34U C49G C66A, the yeast fitness was at most 0.5.
Turning to U26C C33G A42C, the yeast fitness worked out at 0.537.
With U26A C27G C31G G38C, the yeast fitness is at most 0.5.
For the variant U26A C31G A36C G41A C55G, the yeast fitness is at most 0.5.
Take G25U U59C: the yeast fitness came to 0.657.
Consider U26G A43G, for which the yeast fitness was found to be 0.895.
Regarding U26A C27U C33G A36U G50A, the yeast fitness is at most 0.5.
As to U26G C61U G63C A65G, the yeast fitness came out at 0.799.
U26C A42C A70C: the yeast fitness was 0.757.
Turning to U26G C27G U32A A40U, the yeast fitness was at most 0.5.
As for U26C C29G C49U A69U, the yeast fitness worked out at 0.588.
Regarding U26C C61A C66U, the yeast fitness stood at 0.525.
Consider U26G A36C C66A, for which the yeast fitness is at most 0.5.
Regarding U26A C31U, the yeast fitness was 0.999.
For U26A C31A, the yeast fitness amounted to 0.803.
On to U26C G39C C55A C60G, for which the yeast fitness was at most 0.5.
In the case of U26A A43U A69U it was 0.695.
Consider U26A C62U G67A, for which the yeast fitness came out at 0.648.
The same measure for U26A C27U C46G: 1.
In the case of U26C G39A, the yeast fitness was 0.698.
The same measure for U26C U59G: 0.862; for U26A U32C A57C C62U: at most 0.5.
Regarding U26A A40C U64C C66A, the yeast fitness is at most 0.5.
As to U26C C27G G68C, the yeast fitness is at most 0.5.
As to U26A U47G U54C, the yeast fitness was at most 0.5.
On to U26A G58A, for which the yeast fitness is 0.928.
Consider U26G A65G, for which the yeast fitness came out at 0.971.
With U26G C31G U32A, the yeast fitness is 0.691.
Turning to U26A G44C A65G, the yeast fitness is 0.573.
On to U26A U64C, for which the yeast fitness is 0.856.
U26C U35C C49U A57U: the yeast fitness is 0.656.
The same measure for U26G: 0.971; for U26A: 0.996; for U26C: 0.988.
For the variant U26C A43U G48C C60G, the yeast fitness was at most 0.5.
The same measure for U26A U28A C31U G67A: at most 0.5; for U26A U47G C49G A69C: at most 0.5.
In the case of U26G C34U A40G G51A it was at most 0.5; in that of U26C U32A C34U G38C G51A A57C A65C, at most 0.5.
For the variant U26A C49U G58A, the yeast fitness was at most 0.5.
With U26G C61U, the yeast fitness turned out to be 0.864.
On to U26A C27G C31U C46A A65C G68A, for which the yeast fitness is 0.626.
On to U26C C49A, for which the yeast fitness was determined as 0.598.
Turning to U26C C49U, the yeast fitness was found to be 0.833.
Consider U26A C31G C62U, for which the yeast fitness worked out at 0.647.
In the case of U26C G39A U59C it was 0.604; in that of U26C A36C G56C, 0.633.
The same measure for U26C G51C: 0.663; for U26C C31U C46A G48C A57U: 0.649; for U26C C27G: 0.588.
For U26C C27U, the yeast fitness came to 1.02.
In the case of U26G C34U G44C G56A it was at most 0.5.
U26A U28A C31U C55U C66G: the yeast fitness was at most 0.5.
The same measure for U26G C27U A69U: 0.696; for U26G C27U A70U: at most 0.5.
U26C C29U G63A: the yeast fitness is 0.672.
G25U C34G C55G U59C C60U G67U: the yeast fitness is at most 0.5.
With U26A C31G A36U U54C C55G, the yeast fitness was at most 0.5.
In the case of U26A G68C, the yeast fitness worked out at 0.82.
